For assay [1], the system named is DNA. Put plainly: Binding affinity to calf thymus DNA assessed as DNA intercalation at 50 uM by fluorescence spectrophotometry. Format: nucleic-acid assay. To be noted: Bos taurus. The method, boiled down: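 Fluorescence titration: increasing ct-DNA added to compound in phosphate buffer (pH 7.0); decrease in emission band at 500 nm monitored; binding constant derived from titration data by Benesi–Hildebrand method.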

Assay [2] deals with DNA. Put plainly: Binding affinity to calf thymus DNA assessed as change in melting temperature by thermal denaturation assay. The class given is nucleic-acid assay. To be noted: Bos taurus.
The test system of assay [3] is DNA. Put plainly: Binding affinity to calf thymus DNA assessed as DNA intercalation at 50 uM by UV-visible spectrophotometry. Format: nucleic-acid assay. To be noted: Bos taurus. In a few lines: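 ct-DNA titrated (4–100 µM) into phosphate-buffered solution (pH 7.0) of compound at 50 µM; absorption spectra recorded by UV–visible spectrophotometry, tracking band shift and hypochromism.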

Another assay relates to HCC 2998. Put plainly: Growth inhibition of human HCC2998 cells at 10 uM after 48 hrs by SRB assay. The class given is functional. In a few lines: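 Cells grown in RPMI 1640 with 5% FBS and 2 mM L-glutamine, plated at 5000–40,000 cells/well by doubling time and preincubated 24 h (37 °C, 5% CO2); a time-zero plate is TCA-fixed. Single dose added, then 48 h incubation. Fixed with cold TCA, stained with 0.4% SRB, dye solubilized in 10 mM Tris base, absorbance at 515 nm; percent growth vs time-zero and untreated control.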
A general note: In SRB staining, fixed cells bind dye roughly in proportion to their protein.

Structures are written as SMILES. Calls of active or inactive are those of the source. No cut-off for these calls is given here.

In general, ΔTm refers to the change in melting temperature against a reference sample. For the compound `Nc1ccc(Sc2ccc3c4c2cccc4c(=O)n2c4ccccc4nc32)cc1`, the outcome in the assay on DNA [1] and in the assay with DNA [3] was Active. The ΔTm with DNA [2] was 8.2 °C.
As to `O=c1[nH]cc(F)c(=O)[nH]1` [FLUOROURACIL], in the assay with HCC 2998, the “growth inhibition (GI)” value is “Active”.

The values are drawn from ChEMBL document CHEMBL2424551, “Synthesis, in vitro evaluation and molecular modelling of naphthalimide analogue as anticancer agents” (2013).
